Laboratory results reported in ChEMBL document CHEMBL1143519, “2-Piperazinecarboxamides as potent and selective melanocortin subtype-4 receptor agonists” (Bioorg Med Chem Lett, 2005).

Key:
Melanocortin receptor 4 [1] = target: T1, Melanocortin receptor 4 (Homo sapiens, UniProt P32245); assay: Concentration of compound at 50% maximum cAMP accumulation mediated by human melanocortin 4 receptor; assay type: functional
Melanocortin receptor 5 [2] = target: T2, Melanocortin receptor 5 (Homo sapiens, UniProt P33032); assay: Concentration of compound at 50% maximum cAMP accumulation mediated by human melanocortin 5 receptor; assay type: functional
T2 sequence (P33032 whole entry): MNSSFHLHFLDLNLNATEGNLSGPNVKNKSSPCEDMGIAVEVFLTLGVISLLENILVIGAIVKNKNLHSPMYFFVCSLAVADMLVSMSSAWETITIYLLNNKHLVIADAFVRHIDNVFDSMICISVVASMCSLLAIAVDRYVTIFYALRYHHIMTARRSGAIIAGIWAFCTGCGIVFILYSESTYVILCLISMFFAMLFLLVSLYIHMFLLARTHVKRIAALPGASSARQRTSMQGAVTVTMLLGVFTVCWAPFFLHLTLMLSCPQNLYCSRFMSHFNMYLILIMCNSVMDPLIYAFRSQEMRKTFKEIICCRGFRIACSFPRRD

Melanocortin receptor 3 [3] = target: T3, Melanocortin receptor 3 (Homo sapiens, UniProt P41968); conditions: at 10 µM
T3 sequence (P41968 whole entry): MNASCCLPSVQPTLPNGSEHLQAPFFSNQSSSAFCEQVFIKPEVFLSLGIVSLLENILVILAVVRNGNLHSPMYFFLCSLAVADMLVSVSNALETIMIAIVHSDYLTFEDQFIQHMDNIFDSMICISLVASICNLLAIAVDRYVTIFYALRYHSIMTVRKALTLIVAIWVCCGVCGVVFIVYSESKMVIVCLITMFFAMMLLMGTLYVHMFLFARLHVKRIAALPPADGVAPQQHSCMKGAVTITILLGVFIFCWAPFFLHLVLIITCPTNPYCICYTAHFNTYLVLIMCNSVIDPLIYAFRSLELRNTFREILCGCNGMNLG

Melanocortin receptor 4 [4] = target: T1, Melanocortin receptor 4; assay: Inhibitory concentration to displace [125I]NDP-alpha-MSH from human melanocortin 4 receptor expressed in CHO cells; Control 19 nM; assay type: cell-based
[5] = Selectivity for human melanocortin 3 receptor over melanocortin 5 receptor expressed in CHO cells; control 6 nM; assay type: cell-based
Melanocortin receptor 5 [6] = target: T2, Melanocortin receptor 5; conditions: at 10 µM
Melanocortin receptor 4 [7] = target: T1, Melanocortin receptor 4; conditions: at 10 µM
[8] = target: Melanocortin receptor (M3 and M4) (Homo sapiens) (UniProt P32245+P41968); assay: Selectivity for human melanocortin 3 receptor over melanocortin 4 receptor expressed in CHO cells; control 1 nM; assay type: cell-based
Melanocortin receptor 3 [9] = target: T3, Melanocortin receptor 3; assay: Concentration of compound at 50% maximum cAMP accumulation mediated by human melanocortin 3 receptor; assay type: functional
Rattus norvegicus = organism: Rattus norvegicus; assay: Covalent binding to rat microsomal proteins after 30 min of incubation with [3H]-compound in the presence of NADPH (n=3); assay type: functional
Procedure, shortened: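 Tritium-labelled compound was incubated for 30 min with rat liver microsomes plus NADPH. Radioactivity bound covalently to microsomal protein was expressed as pmol equivalents per mg protein. Values are mean ± standard deviation of n = 3.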

T1 sequence (P32245 whole entry): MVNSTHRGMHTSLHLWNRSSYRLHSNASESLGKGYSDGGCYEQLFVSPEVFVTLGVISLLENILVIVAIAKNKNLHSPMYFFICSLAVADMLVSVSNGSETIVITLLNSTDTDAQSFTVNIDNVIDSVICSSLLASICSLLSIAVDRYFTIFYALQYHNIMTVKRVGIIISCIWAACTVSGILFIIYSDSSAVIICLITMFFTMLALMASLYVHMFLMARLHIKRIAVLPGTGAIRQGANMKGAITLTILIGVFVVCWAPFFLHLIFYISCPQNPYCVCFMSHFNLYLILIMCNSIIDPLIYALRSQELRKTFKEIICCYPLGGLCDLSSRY

Row | SMILES | EC50 (Melanocortin receptor 4 [1]) [nM] | EC50 (Melanocortin receptor 5 [2]) [nM] | Accumulation (Melanocortin receptor 3 [3]) [%] | IC50 (Melanocortin receptor 4 [4]) [nM] | Selectivity [5] | Accumulation (Melanocortin receptor 5 [6]) [%] | Accumulation (Melanocortin receptor 4 [7]) [%] | Selectivity [8] | EC50 (Melanocortin receptor 3 [9]) [nM] | Activity (Rattus norvegicus)
1 | CC(C)(C)NC(=O)C1(C2CCCCC2)CCN(C(=O)[C@@H](Cc2ccc(F)cc2)NC(=O)[C@@H]2CN[C@@H](C(C)(C)C)CN2)CC1 | 7 | 360 | 11 | 5 | 39 | 46 | 99 | 116 | – | –
2 | CC[C@H]1CN[C@H](C(=O)N[C@H](Cc2ccc(F)cc2)C(=O)N2CCC(C(=O)NC(C)(C)C)(C3CCCCC3)CC2)CN1C | 2 | 450 | 29 | 3 | 192 | 56 | 85 | 116 | 150 | –
3 | C[C@H]1CN[C@H](C(=O)N[C@H](Cc2ccc(F)cc2)C(=O)N2CCC(C(=O)NC(C)(C)C)(C3CCCCC3)CC2)CN1 | 8 | 880 | 6 | 6 | 87 | 42 | 79 | 86 | – | 50
4 | CC(C)[C@@H]1CN[C@H](C(=O)N[C@H](Cc2ccc(F)cc2)C(=O)N2CCC(C(=O)NC(C)(C)C)(C3CCCCC3)CC2)CN1 | 42 | 1400 | 6 | 20 | 49 | 41 | 77 | 61 | – | –
5 | CC(C)(C)NC(=O)C1(C2CCCCC2)CCN(C(=O)[C@@H](Cc2ccc(F)cc2)NC(=O)[C@@H]2CN[C@@H](C3(C)CC3)CN2)CC1 | 7 | 300 | 10 | 5 | 40 | 62 | 95 | 99 | – | –
6 | CC(C)C1CNC[C@@H](C(=O)N[C@H](Cc2ccc(F)cc2)C(=O)N2CCC(C(=O)NC(C)(C)C)(C3CCCCC3)CC2)N1 (some centres undefined) | 18 | – | 4 | 11 | 105 | 10 | 92 | 81 | – | 216
7 | CC[C@H]1CN[C@H](C(=O)N[C@H](Cc2ccc(F)cc2)C(=O)N2CCC(C(=O)NC(C)(C)C)(C3CCCCC3)CC2)CN1 | 5 | 710 | 9 | 3 | 126 | 43 | 89 | 152 | – | –
8 | CC(C)[C@H]1CN[C@H](C(=O)N[C@H](Cc2ccc(F)cc2)C(=O)N2CCC(C(=O)NC(C)(C)C)(C3CCCCC3)CC2)CN1 | 3 | 340 | 8 | 4 | 116 | 49 | 82 | 140 | – | 107
9 | CC[C@@H]1CN[C@H](C(=O)N[C@H](Cc2ccc(F)cc2)C(=O)N2CCC(C(=O)NC(C)(C)C)(C3CCCCC3)CC2)CN1C | 330 | 2400 | 8 | 46 | 49 | 36 | 58 | 36 | – | –
10 | CC[C@@H]1CN[C@H](C(=O)N[C@H](Cc2ccc(F)cc2)C(=O)N2CCC(C(=O)NC(C)(C)C)(C3CCCCC3)CC2)CN1 | 150 | – | 6 | 40 | 75 | 45 | 69 | 59 | – | –
11 | CC(C)(C)NC(=O)C1(C2CCCCC2)CCN(C(=O)[C@@H](Cc2ccc(F)cc2)NC(=O)[C@@H]2CNC3(CC3)CN2)CC1 | 41 | 1900 | 6 | 17 | 61 | 36 | 53 | 42 | – | –
12 | CC(C)(C)NC(=O)C1(C2CCCCC2)CCN(C(=O)[C@@H](Cc2ccc(F)cc2)NC(=O)[C@@H]2CN[C@H](C(C)(C)C)CN2)CC1 | 91 | 1000 | 5 | 29 | 26 | 54 | 77 | 48 | – | –
13 | CC(C)(C)NC(=O)C1(C2CCCCC2)CCN(C(=O)[C@@H](Cc2ccc(F)cc2)NC(=O)[C@@H]2CN[C@H](C3(C)CC3)CN2)CC1 | 93 | 920 | 5 | 24 | 23 | 56 | 69 | 49 | – | –
14 | CC(C)N(C(=O)C1(C2CCCCC2)CCN(C(=O)[C@@H](Cc2ccc(F)cc2)NC(=O)[C@@H]2CN(C)CCN2)CC1)C(C)C | – | – | – | – | – | – | – | – | – | 2150
15 | CC(C)(C)NC(=O)C1(C2CCCCC2)CCN(C(=O)[C@@H](Cc2ccc(F)cc2)NC(=O)[C@@H]2CN[C@H](C3CC3)CN2)CC1.CC(F)(F)C(=O)O | 36 | 1400 | 4 | 25 | 65 | 33 | 67 | 42 | – | –
16 | CC(C)(C)NC(=O)C1(C2CCCCC2)CCN(C(=O)[C@@H](Cc2ccc(F)cc2)NC(=O)[C@@H]2CN[C@@H](C3CC3)CN2)CC1 | 5 | 760 | 9 | 8 | 59 | 44 | 102 | 119 | – | 103
